The text below walks through data of ChEMBL document CHEMBL1772943, “Potent, selective, and orally available benzoisothiazolone phosphomannose isomerase inhibitors as probes for congenital disorder of glycosylation Ia” (J Med Chem, 2011).

In brackets after ≈: the same amount, converted by molar mass. Where only a bound is given, the exact number is not on record here.

In data set [1] the target is T1, Mannose-6-phosphate isomerase (Homo sapiens, UniProt P34949).
T1 sequence (P34949 whole entry): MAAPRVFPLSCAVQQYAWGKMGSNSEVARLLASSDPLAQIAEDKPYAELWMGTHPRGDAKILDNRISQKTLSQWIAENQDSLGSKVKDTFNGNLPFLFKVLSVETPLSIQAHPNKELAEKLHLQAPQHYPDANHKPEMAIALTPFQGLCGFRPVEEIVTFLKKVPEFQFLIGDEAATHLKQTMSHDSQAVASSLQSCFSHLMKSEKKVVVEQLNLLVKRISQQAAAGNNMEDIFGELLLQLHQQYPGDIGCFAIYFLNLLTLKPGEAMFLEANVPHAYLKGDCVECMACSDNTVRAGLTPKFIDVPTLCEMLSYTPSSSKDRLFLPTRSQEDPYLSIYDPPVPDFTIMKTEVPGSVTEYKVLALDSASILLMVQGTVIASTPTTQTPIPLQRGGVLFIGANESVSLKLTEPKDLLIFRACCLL
Briefly: Inhibition of human purified phosphomannose isomerase.

Another data set deals with T2, Phosphomannomutase 2 (Homo sapiens, UniProt O15305).
T2 sequence (O15305 whole entry): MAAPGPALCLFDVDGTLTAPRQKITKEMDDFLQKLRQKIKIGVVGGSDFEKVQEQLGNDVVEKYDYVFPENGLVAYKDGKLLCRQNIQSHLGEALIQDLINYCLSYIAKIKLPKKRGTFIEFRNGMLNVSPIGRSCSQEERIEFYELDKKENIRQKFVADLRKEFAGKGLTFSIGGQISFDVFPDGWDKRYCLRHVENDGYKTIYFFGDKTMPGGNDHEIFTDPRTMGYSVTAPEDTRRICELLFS
Briefly: Inhibition of human purified PMM2.

A short description of data set [2]: Inhibition of human purified phosphomannose isomerase.
Data set [3] in a line: Metabolic stability of the compound in mouse plasma assessed as compound remaining at 10 uM after 3 hrs by LC/MS/MS analysis. The class given is ADME, cell-free. To be noted: read-out: Stability. Put shortly:
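Fresh mouse plasma with test article at 10 μM, run in duplicate at 37 °C. Sampled at t=0 and t=3 h; % parent remaining quantified by LC/MS/MS.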

For the next data set, the system named is HeLa. Briefly: Cytotoxicity against human HeLa cells at 12.5 to 100 uM after 2 hrs. The format is cell-based. A digest of the protocol: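 HeLa cells at 70% confluency were preincubated with compound for 2 h at 37°C. They were then labelled with 50 μCi/mL ³H-mannose and 5 μCi/mL ³⁵S-Met/Cys for 1 h at 37°C, washed, and lysed in 10 mM Tris pH 7.4 with 1% NP-40. Proteins were precipitated with 10% TCA. ³⁵S incorporation read protein synthesis and toxicity; DMSO-treated cells served as the reference.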

Data set [4] is described as follows: AUC (0 to t) in C57BL/6 mouse at 20 mg/kg, po. The class given is ADME, organism-based. Details: dose 20 mg/kg, route oral. To be noted: plasma. A digest of the protocol:
(§1)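 C57BL/6 mice, n=3 per dose, given single oral dose of 20 mg/kg (5 mg/kg IV arm run in parallel). Animals sacrificed for blood at 0.5, 1, 2, 4 and 6 hr after oral dosing; plasma separated by centrifugation, stored at -20°C, extracted with 2-fold excess acetonitrile, vortexed 3 min, centrifuged 15 min (7500g), supernatant quantified by LCMS.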

A short description of data set [5]: Cmax in C57BL/6 mouse at 20 mg/kg, po. The class given is ADME, organism-based. Also on record: dose 20 mg/kg, route oral. The note with it: in vivo. A digest of the protocol: as §1
A short description of data set [6]: Metabolic stability of the compound in mouse liver microsomes assessed as compound remaining at 10 uM after 1 hr by LC/MS/MS analysis. The class given is ADME, Microsome. The note with it: read-out: Stability. Put shortly: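 Mouse liver microsomes at 0.5 mg/ml, test article at 10 μM, duplicate, 37 °C. Aliquots at t=0 and t=1 h; % parent remaining by LC/MS/MS. Positive control phenacetin conversion to acetaminophen; negative control NADPH-deficient mixture.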

The test system of another data set is Liver. Briefly: Metabolic stability of the compound in rat liver S9 fraction at 10 uM after 2 hrs by LCMS analysis in presence of GSH transferase. The format is ADME, subcellular. To be noted: s9, 2 h. A digest of the protocol: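 The reaction was quenched by acetonitrile precipitation, and the supernatant was dried and reconstituted. Positive-ion electrospray LCMS tracked parent compound and GSH conjugates. Run in triplicate, with diclofenac as positive control.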

The subject of the next data set is Mus musculus. Kind of data set: Oral bioavailability in C57BL/6 mouse at 20 mg/kg. The format is ADME, organism-based. The note with it: in vivo. Put shortly:
(§2)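 C57BL/6 mice, n=3 per dose, dosed 5 mg/kg IV and 20 mg/kg PO. Blood collected at PO 0.5, 1, 2, 4, 6 hr and IV 10 min, 0.5, 1, 2, 4, 6 hr. Plasma separated by centrifugation, stored at -20°C, extracted with 2-fold excess acetonitrile (vortex 3 min, 15 min at 7500g), supernatant analysed by LCMS.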

Data set [7] is described as follows: Solubility of the compound at pH 7.4. The format is physicochemical. The note with it: buffer.
The nature of data set [8]: Half life in C57BL/6 mouse at 20 mg/kg, po. The class given is ADME, organism-based. Details: dose 20 mg/kg, route oral. To be noted: in vivo. Put shortly: as §2
The next data set is described as follows: in vivo. To be noted: C57BL/6, mouse, po, 20 mg/kg.

Broadly, the IC50 is the midpoint of a concentration-inhibition curve. As for `O=C1c2ccccc2SC1c1ccccc1` (stereo not drawn), the IC50 in data set [1] is more than 10 µM.

Molecule `O=c1c2ccccc2sn1-c1ccc2ccccc2c1` registered a 50% inhibitory concentration (IC50) on Phosphomannomutase 2 of more than 20 µM.

The molecule `NC(=O)C1(NC(=O)CCCOc2ccc(Cl)cc2Cl)Cc2ccccc2C1` had an IC50 in data set [2] of 40 µM.

The AUC(0-t) is the area under the concentration-time curve up to a stated or last time point. A lower AUC(0-t) goes with low exposure. By Cmax is commonly meant the maximum level reached in the sampled fluid or tissue. The term solubility denotes the dissolved amount per volume that the medium holds. Usually half-life stands for the time in which the quantity being followed falls by half. Read a high half-life as slow decline. The term Tmax denotes the time at which the peak concentration occurs. `O=c1c2cc(F)ccc2sn1-c1ccccc1` showed a half-maximal inhibitory concentration (IC50) against Phosphomannomutase 2 of more than 80 µM. Further, in [3], the remaining at 3 h, 10 µM was 99%. Besides, in the data set with HeLa, the Activity result is reported as “Non-toxic”. Moreover, in data set [4], the AUC(0-t) came out at 0.305 µM·h. This molecule returned a Cmax in [5] of 162 nM. In data set [6], the remaining at 1 h, 10 µM is 85%. Besides, the Stability entry in the data set on Liver is recorded as “Stable”. The F in the data set with Mus musculus is recorded as 35%. The molecule also showed a solubility in data set [7] of 3.8 µg/mL (≈ 15.5 µM). For the same molecule, in data set [8], the half-life was 1.3 h. Moreover, the Tmax in the data set “in vivo” was 0.75 h.

As for `Cc1ccc(C)c(-n2sc3cc(F)ccc3c2=O)c1`, the remaining at 3 h, 10 µM in data set [3] was 48%. For the same molecule, in data set [6], the remaining at 1 h, 10 µM amounted to 82.3%. The molecule also registered a solubility in data set [7] of 22.5 µg/mL (≈ 82.3 µM). Also, the concentration for half-maximal inhibition (IC50) in data set [1] is 1 µM.

Consider `O=c1c2ccccc2sn1-c1ccc(Cl)cc1`, for which the IC50 on Phosphomannomutase 2 was more than 20 µM.

Molecule `O=c1c2cc(F)ccc2sn1-c1cccc(F)c1` yielded an IC50 against Phosphomannomutase 2 of more than 20 µM.

In turn, `O=c1c2cc(F)ccc2sn1-c1ccc(F)cc1` yielded an IC50 at Phosphomannomutase 2 of more than 80 µM.

Take `O=c1c2cc(F)ccc2sn1-c1ccc(Cl)cc1`: the IC50 against Phosphomannomutase 2 was more than 20 µM.

With `Cc1ccc(C)c(-n2sc3ccc(F)cc3c2=O)c1`, in data set [6], the remaining at 1 h, 10 µM is 81%. In [7], the solubility is 11 µg/mL (≈ 40.2 µM).

In turn, `CC(C)(C)c1ccc(-n2sc3ccccc3c2=O)cc1` gave an IC50 against Phosphomannomutase 2 of more than 20 µM. The remaining at 3 h, 10 µM in data set [3] was determined as 10%. Further, in the data set with HeLa, the Activity entry was “Non-toxic”. For the same molecule, in data set [6], the remaining at 1 h, 10 µM stood at 62%. In data set [7], this molecule gave a solubility of 2.5 µg/mL (≈ 8.82 µM).

On to `O=c1c2cc(F)ccc2sn1-c1ccccc1F`, for which the half-inhibitory concentration (IC50) at Phosphomannomutase 2 is more than 20 µM.

`CN(C)c1cccc(-n2sc3ccccc3c2=O)c1` showed an IC50 against Phosphomannomutase 2 of more than 20 µM.

`Cc1ccc(C)c(-n2sc3ccccc3c2=O)c1` displayed a concentration for half-maximal inhibition (IC50) in data set [1] of 6.6 µM. In other words, the single-digit micromolar range.

`O=c1c2ccccc2sn1-c1cccc(I)c1`: the 50% inhibitory concentration (IC50) against Phosphomannomutase 2 was more than 20 µM.

With `Cc1ccc(C)c(N2Cc3ccccc3C2=O)c1`, the IC50 in [1] was more than 10 µM.

Regarding `Cc1ccc(-n2sc3ccccc3c2=O)cc1`, the values for the concentration for half-maximal inhibition (IC50) (against Phosphomannomutase 2; in data set [1]) were more than 20 µM and 5.2 µM, respectively.

`O=c1c2ccccc2sn1-c1cccc(C(F)(F)F)c1` showed an IC50 against Phosphomannomutase 2 of 13.9 µM. That is a double-digit micromolar value.

As for `Cc1ccccc1-n1sc2cc(F)ccc2c1=O`, the concentration for half-maximal inhibition (IC50) at Phosphomannomutase 2 is more than 20 µM.

As to `CN(C)c1ccc(-n2sc3ccccc3c2=O)cc1`, the results for the half-inhibitory concentration (IC50) (at Phosphomannomutase 2; in [1]) were 13.3 µM and 1.9 µM, respectively.

On to `Cc1cccc(-n2sc3ccccc3c2=O)c1`, for which the IC50 against Phosphomannomutase 2 was more than 20 µM.

For the molecule `O=c1c2ccccc2sn1-c1cccc(Cl)c1`, the 50% inhibitory concentration (IC50) against Phosphomannomutase 2 is more than 20 µM.

With `COc1cccc(-n2sc3ccccc3c2=O)c1`, the IC50 on Phosphomannomutase 2 is more than 10 µM.

For `NC(=O)C1(NC(=O)CCCSc2ccc(Cl)cc2Cl)Cc2ccccc2C1`, in data set [1], the IC50 was 14 µM.

The molecule `NC(=O)C1(NC(=O)CCCNc2ccc(Cl)cc2Cl)Cc2ccccc2C1` registered an IC50 in data set [1] of 50 µM.

`O=c1c2ccccc2sn1-c1ccc(C(F)(F)F)cc1`: the IC50 (on Phosphomannomutase 2; in data set [1]) was more than 20 µM in each case.

The molecule `CCOC(=O)c1ccc(-n2sc3ccccc3c2=O)cc1` displayed an IC50 against Phosphomannomutase 2 of more than 20 µM.
